Assay outcomes as filed in PubChem BioAssay.
Hits are enriched below; roughly 2.7% of the tested compounds scored in any of these assays.
OX1R antag-1 – antagonists of human orexin 1 receptor (OX1R) | Orexin/Hypocretin receptor type 1 (Homo sapiens), O43613 | OX1R-expressing cells, FRET antagonist read-out | inhibition, % at 6.6 µM | hit rate 1.8% among 330,000 | AID 485270, 2010; in the data active means inhibition mostly above about 38%, no sharp cut-off; inactive means mostly below about 40%
CHO parental Ca – ATP-evoked calcium signal inhibitors, parental CHO, primary screen, counter-screen for OX1R antagonist project, cell-based, fluorescence, Fluo-8 calcium dye. parental CHO-K1, ATP-induced calcium, Fluo-8 fluorescence. inhibition, % at 5.6 µM. hit rate 0.63% among 330,000;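 active means inhibition above that plate's mean sample inhibition plus 3 SD, cut at about 26% in these data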
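material = parental CHO cells | also added = ATP as calcium-mobilizing challenge | dosing = single point at 5.6 µM | detection = intracellular calcium via Fluo-8 no-wash fluorescent dye | read-out = % inhibition | benchmarks = low control ATP plus DMSO, high control DMSO only | repeats = one well per compound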
OX1R antag-2 – OX1R (HCRTR1) antagonists, primary screen, fluorescence, CHO/OX1R cells, Fluo-8 calcium, orexin A; Orexin/Hypocretin receptor type 1 (Homo sapiens), O43613; AID 434989, 2010; Fluo-8 calcium fluorescence; inhibition, % at 5 µM; hit rate 0.43% among 330,000;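 active means inhibition above its plate's threshold, mean inhibition of all tested compounds on the plate plus 3 SD, cut at about 37% in these data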
OXTR agonist – human OXTR agonists, primary screen, fluorescence, CHO-OTR cells, Fluo-8 calcium | AID 2435, 2010 | Fluo-8 calcium fluorescence; normalized: DMSO 0%, oxytocin 100% | hit rate 0.32% among 320,000 | Oxytocin receptor (Homo sapiens), P30559 | activation, % at 3 µM;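 active means activation above the mean of all tested compounds plus 3 SD, cutoff set per screening run, cut at about 20% in these data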;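 further: peak over basal fluorescence ratio from a 100 s FLIPR kinetic read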
Target sequence (P30559 whole entry, looked up): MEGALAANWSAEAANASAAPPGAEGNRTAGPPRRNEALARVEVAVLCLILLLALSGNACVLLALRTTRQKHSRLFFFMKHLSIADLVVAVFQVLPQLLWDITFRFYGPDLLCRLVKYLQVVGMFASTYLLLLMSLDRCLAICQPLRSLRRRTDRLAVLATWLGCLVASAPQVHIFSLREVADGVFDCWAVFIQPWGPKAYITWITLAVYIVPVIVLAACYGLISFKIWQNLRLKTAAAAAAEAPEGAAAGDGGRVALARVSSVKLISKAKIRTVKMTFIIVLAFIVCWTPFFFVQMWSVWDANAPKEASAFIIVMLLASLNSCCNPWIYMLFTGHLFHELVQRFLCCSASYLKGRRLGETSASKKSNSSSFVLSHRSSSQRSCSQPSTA
V1R ag counter – agonists of human V1a receptor, primary screen, counter-screen for OXTR agonist project, fluorescence, CHO-V1R cells; Vasopressin V1a receptor (Homo sapiens), P37288; Fluo-8 calcium fluorescence, agonist mode; 0% DMSO, 100% 3 nM vasopressin; activation, % at 3 µM; hit rate 0.25% among 320,000; AID 2797, 2010;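 active means activation above the mean activation of all tested compounds plus 3 SD, per screening run, cut at about 20% in these data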;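 further: signal is peak over basal fluorescence ratio across a 100 second FLIPR read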
OXTR potentiate – human OXTR potentiators, primary screen, fluorescence, CHO-OTR cells, Fluo-8 calcium. Oxytocin receptor (Homo sapiens), P30559. hit rate 0.061% among 320,000. activation, % at 3 µM. Fluo-8 calcium fluorescence, potentiator mode; 0% = oxytocin EC15, 100% = EC100;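 active means activation above that plate's cutoff, the mean activation of tested compounds plus 3 SD, cut at about 6.6% in these data, passing the limit was not always enough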
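Measured by – Fluo-8 calcium dye fluorescence · Test system – human OTR in CHO cells · Dosing – one concentration, 3.0 µM compound · Controls – EC15 oxytocin alone as 0%, 75 nM oxytocin as 100% · Evaluation – normalized max/min fluorescence ratio, % activation · Timing – 6 min pre-incubation, 100 s read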
OXTR agonist cf – human OXTR agonists, confirmation, fluorescence, CHO-OTR cells, triplicate; activation, % at 3 µM; hit rate 20% among 390; Fluo-8 calcium fluorescence, agonist; shares compounds with OXTR agonist;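 active means mean activation above about 20% derived from the earlier single-dose screen, limit read from the data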;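 further: peak over minimum fluorescence ratio per well during a 100 second FLIPR read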
V1R ag counter 3x – V1a receptor agonists, calcium signal, counter-screen for OXTR agonist project, triplicate, fluorescence, CHO-V1R cells; Fluo-8 calcium fluorescence; shares compounds with OXTR agonist; hit rate 10% among 390; activation, % at 3 µM;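 active means mean activation over triplicate exceeds the hit threshold set in the earlier primary screen, cut at about 20% in these data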;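 further: peak over basal fluorescence ratio within a 100 second read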
OXTR pot cf – human OXTR potentiators, confirmation, fluorescence, CHO-OTR cells, triplicate | shares compounds with OXTR potentiate | Fluo-8 calcium fluorescence, potentiation; scaled from low-dose to maximal oxytocin | activation, % at 3 µM | 180 tested, under 10 active;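 active means mean percent activation over triplicates above a cutoff set from solvent-only control plates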;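 further: compounds tested in the presence of an EC15 dose of oxytocin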
V1R ag confirm – V1a receptor agonists, calcium signal, confirmation, Fluo-8 calcium fluorescence, CHO-V1R cells; agonist; AID 434964, 2010; shares compounds with V1R ag counter; hit rate 20% among 180; activation, % at 3 µM;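 active means average activation exceeds primary screen hit cutoff, cut at about 21% in these data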;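 further: peak over basal fluorescence ratio during a 100 s FLIPR read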
OXTR ag counter – human OXTR agonists, counter-screen for V1R agonist project, fluorescence, CHO-OTR cells, triplicate; shares compounds with V1R ag counter; Fluo-8 calcium fluorescence; activation, % at 3 µM; hit rate 10% among 180; AID 434969, 2010;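 active means mean activation over three repeats above the cutoff from the earlier oxytocin receptor agonist screen, cut at about 20% in these data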;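 further: peak over minimum fluorescence ratio within a 100 second FLIPR read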
OX1R Ca confirm – OX1R (HCRTR1) antagonists, confirmation, fluorescence, CHO/OX1R cells, Fluo-8 calcium, orexin A; shares compounds with OX1R antag-2; orexin A calcium Fluo-8 fluorescence; inhibition, % at 5 µM; hit rate 38% among 1,100; AID 492963, 2010; in the data active means inhibition above about 29%
CHO Ca triplic – ATP-evoked calcium inhibition in parental CHO, counter-screen for OX1R antagonist project, cell-based, fluorescence, CHO-K1, triplicate; hit rate 9.3% among 1,100; AID 492965, 2010; shares compounds with OX1R antag-2; inhibition, % at 5.6 µM; ATP-induced calcium, Fluo-8 fluorescence;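 active means inhibition above a per-plate limit, the mean inhibition of that plate's test compounds plus 3 SD, cut at about 25% in these data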
Large screens that a line does not name were inactive (follow-up assays come after a bar, where shown); ! = a repeat was not active.

CCOc1ccc(-n2c(O)c(C=NCCN(CC)CC)c(=O)[nH]c2=O)cc1	OXTR potentiate 13 | OXTR pot cf inactive
COC(=O)C1=C(c2ccc(OC(F)(F)F)cc2)C[C@@H]2CC[C@H]1N2C(=O)NC1CCCCC1	none
CCOc1cc2c(cc1OCC)-n1cccc1C(c1ccc(C(C)C)cc1)NC2 (stereo not drawn)	CHO parental Ca 56.5
O=C(c1cc(Br)ccc1Cl)N1CCC2(CC1)OCCO2	OX1R antag-2 45 | OX1R Ca confirm inactive | CHO Ca triplic inactive
C=CCn1c(O)c(C(CC)=Nc2cccc(C(=O)O)c2)c(=O)[nH]c1=O	V1R ag counter 22 | V1R ag confirm inactive | OXTR ag counter inactive
O=c1[nH]c(=S)[nH]c(O)c1N=Nc1ccc2c(c1)OCO2	OX1R antag-1 75
Clc1ccc(C(c2ccc(Cl)cc2)n2cc[n+](CC(OCc3ccc(Cl)cc3Cl)c3ccc(Cl)cc3Cl)c2)cc1 (stereo not drawn)	none
COc1ccc(CN2C(=O)NC(=O)/C(=C/c3ccoc3)C2=O)cc1	V1R ag counter 33 | V1R ag confirm inactive | OXTR ag counter inactive
CC(=NCCCn1ccnc1)c1c(O)n(C2CCCCC2)c(=O)[nH]c1=O	none
CC(=O)N1CN2CN(C(C)=O)CC(C(=O)c3ccccc3)(C2)C1	none
O=c1[nH]c(=S)[nH]c(O)c1N=Nc1cc2c(cc1[N+](=O)[O-])OCO2	none
CCN(CC)c1ccc(C=C2C(=O)N(C)C(=S)N(C)C2=O)o1	none
Cc1ccccc1CCNCc1cc2cccc(C)c2[nH]c1=O	none
COc1cccc(N=Nc2c(O)[nH]c(=S)[nH]c2=O)c1	OX1R antag-1 69
N#CC(C#N)=NNc1ccc(-n2ccc(C(F)(F)F)n2)cc1	OX1R antag-1 61, CHO parental Ca 50, OX1R antag-2 53, OXTR agonist 24
CCOc1cc2c(cc1OCC)-n1cccc1C(c1cccc([N+](=O)[O-])c1)NC2 (stereo not drawn)	none
CC1(C)C[C@H]2C=C(C=O)[C@]3(C=O)C[C@]3(C)[C@H]2C1	CHO parental Ca 69.0, OX1R antag-2 39.6
O=[N+]([O-])c1ccc(N2CCOCC2)c2cccnc12	OX1R antag-1 71
CCCCNC(C)Cc1ccccc1 (stereo not drawn)	none
NC(=O)c1cc(N2CC2)c([N+](=O)[O-])cc1[N+](=O)[O-]	OX1R antag-1 74
CCCCn1c(=O)c(C(=O)Nc2ccccc2C)c(O)c2ccccc21	none
C[n+]1ccc(-c2cc[n+](C)cc2)cc1	none
Cc1ccccc1NS(=O)(=O)c1ccc(OCC(=O)N2CCN(C)CC2)cc1	none
Cn1nc(-c2ccc(OCC(=O)N3CCN(Cc4ccccc4)CC3)cc2)c2ccccc2c1=O	CHO parental Ca 36!
COC(=O)C1=C(c2ccccc2OCc2ccccc2)C[C@@H]2CC[C@H]1N2C(=O)NCc1cccc(C(F)(F)F)c1	OX1R antag-2 61 | OX1R Ca confirm inactive | CHO Ca triplic inactive
O=[N+]([O-])c1ccc(N2CCCCCC2)c2nonc12	OX1R antag-1 103, CHO parental Ca 93, OX1R antag-2 102, OXTR agonist 413, V1R ag counter 534
CCOC(=O)C(O)(c1ccc(NC(=S)NC(=O)c2ccc(Cl)cc2Cl)c(C)c1)C(F)(F)F (stereo not drawn)	CHO parental Ca 50, OX1R antag-2 47, OXTR agonist 32, V1R ag counter 34
C[C@H](NC(=O)CCC(=O)N1C[C@H]2C[C@H](C1)c1cccc(=O)n1C2)c1ccccc1	none
COc1ccc2c3c1OC1[C@H](O)CCC4[C@@H](C2)N(C)CC[C@]314 (stereo partly drawn)	none
Oc1cc(Cl)ccc1Oc1ccc(Cl)cc1Cl	OX1R antag-1 45, CHO parental Ca 67
Cn1c(O)c(/C=C/C=Nc2ccccc2)c(=O)n(C)c1=S	OXTR agonist 93, V1R ag counter 47 | OX1R Ca confirm 33 | CHO Ca triplic 36
O=C1NC(=O)N(c2ccc(Cl)cc2)C(=O)/C1=C\c1ccc(Sc2nc3ccccc3[nH]2)o1	OXTR agonist 29.4, V1R ag counter 36.3
Cc1cc2c(C(F)(F)F)cc(=O)oc2c2c1NCCC2	none
COC(=O)C1=C(c2ccc(F)cc2OCc2ccccc2)C[C@@H]2CC[C@H]1N2C(=O)NC1CC1	none
O=c1[nH]c(=S)[nH]c(O)c1N=Nc1cc(S(=O)(=O)Nc2ccc(Cl)cc2)ccc1Cl	none
CC(C)CN(C(=O)CN1CC=C(c2ccccc2)CC1)c1c(N)n(CC(C)C)c(=O)[nH]c1=O	none
COc1cc2c(cc1OC)-c1c(OC)c(OC)c(OC)c3ccnc(c13)C2=O	OX1R antag-1 68
O=C1C2CCN(CC2)C1Cc1ccc(OCc2ccccc2)cc1 (stereo not drawn)	none
